pIC50: −log10 of the molar value. Activity calls are given as the source filed them. The rule behind the calls is not given here.
Tests used:
CHO-K1 [1] = experiment: Inhibition of polyamine transporter in CHOK1 cells assessed as rescue of 2.4 uM N-(anthracenylmethyl) homospermidine-induced toxicity by measuring cell growth at 7 uM measured after 48 hrs in presence of amine oxidase suppressor aminoguanidine by MTS assay (reference value: 23%); format: cell-based; parameters: scale not given: the % may be the effect or the level left; conditions: Cricetulus griseus
Procedure, shortened: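 CHO K1 cells (1000 cells/well, aminoguanidine 1 mM preincubation) were given a toxic Ant-44 dose (2.4 μM) with candidate compound at 5 or 7 μM. Cells were incubated 48 h at 37°C, and relative growth versus untreated control was read by MTS.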

CHO-K1 [2] = experiment: Cytotoxicity against CHOK1 cells assessed as effect on cell growth at < 7 uM measured after 48 hrs by MTS assay; format: cell-based, Cricetulus griseus; conditions: chinese hamster, cho-k1, 48 h
L3.6pl [3] = experiment: Cytotoxicity against human L3.6PL cells assessed as reduction in cell viability measured after 72 hrs by MTS assay; format: cell-based
Procedure, shortened: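 L3.6pl cells, 500 cells/well in RPMI 1640 with 10% FBS and 250 μM aminoguanidine, plated overnight. Compound in PBS added, then 72 h at 37°C. MTS absorbance at 490 nm. IC50 is the dose giving 50% relative growth versus untreated control. Run twice in triplicate.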

L3.6pl [4] = experiment: Effect on polyamine level in human L3.6PL cells assessed as spermine level per mg protein in supernatant at 2 uM measured after 72 hrs in presence of amine oxidase suppressor aminoguanidine by LCMS analysis (reference value: 6152 +/- 5596 pmol/mg); format: functional
L3.6pl [5] = experiment: Effect on polyamine level in human L3.6PL cells assessed as arginine level per mg protein in supernatant at 2 uM measured after 72 hrs in presence of amine oxidase suppressor aminoguanidine by LCMS analysis (reference value: 22121 +/- 10585 pmol/mg); format: functional
L3.6pl [6] = experiment: Effect on polyamine level in human L3.6PL cells assessed as phenylalanine level per mg protein in supernatant at 5 uM measured after 72 hrs in presence of amine oxidase suppressor aminoguanidine by LCMS analysis (reference value: 14299 +/- 7194 pmol/mg); format: functional
[7] = target: Large neutral amino acids transporter small subunit 1 (Homo sapiens) (UniProt Q01650); experiment: Inhibition of LAT1-mediated amino acid transport in human L3.6PL cells assessed as reduction in intracellular leucine level measured after 72 hrs by LCMS analysis; format: cell-based
Procedure, shortened: (§1)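 L3.6pl cells (50,000 cells/mL, 10 mL, 1 mM aminoguanidine) were seeded in poly-lysine-treated 9 cm dishes and incubated overnight at 37°C. They were then dosed with compound at 2, 5 or 7 μM from PBS stocks (2, 5, 7 mM) and incubated 72 h. Runs were done in triplicate, with amino acid levels per mg protein.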

[8] = target: Large neutral amino acids transporter small subunit 1 (Homo sapiens) (UniProt Q01650); experiment: Inhibition of LAT1-mediated amino acid transport in human L3.6PL cells assessed as reduction in intracellular methionine level measured after 72 hrs by LCMS analysis; format: cell-based; procedure, shortened: as §1
[9] = Selectivity index, ratio of IC50 for cytotoxicity against CHOK1 cells assessed as reduction in cell viability after 48 hrs by MTS assay to IC50 for […] human L3.6PL cells assessed as reduction in cell viability after 48 hrs by MTS assay
Procedure, shortened: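 The ratio is of 48 h IC50 values from MTS growth assays. CHO K1/CHO-MG cells were plated at 1000 cells/well and L3.6pl at 500 cells/well, drug in PBS was added after overnight incubation, and absorbance was read at 490 nm. IC50 is 50% growth versus untreated control; runs were done twice in triplicate.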

[10] = target: Large neutral amino acids transporter small subunit 1 (Homo sapiens) (UniProt Q01650); experiment: Induction of LAT1-mediated polyamine efflux in aminoguanidine pretreated human L3.6PL cells assessed as reduction in cell viability at 5 uM measured after 72 hrs in presence of putrescine by MTS assay; format: cell-based
Procedure, shortened: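 L3.6pl cells pre-incubated 24 h with 250 μM aminoguanidine. Then given increasing compound plus putrescine, spermidine or spermine, each fixed at 1 or 5 μM, for 72 h at 37°C. Growth by MTS relative to untreated control.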

L3.6pl [11] = experiment: Effect on polyamine level in human L3.6PL cells assessed as decrease in intracellular spermine level at 1 uM measured after 72 hrs in presence of amine oxidase suppressor aminoguanidine and Ant-44 by LCMS analysis; format: functional, cell-based
Procedure, shortened: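 L3.6pl cells dosed with Ant-44 fixed at 2 μM plus increasing compound for 72 h at 37°C. Intracellular polyamines and Ant-44 given as nmol/mg protein, in duplicate, with a parallel untreated control.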

Chain of Large neutral amino acids transporter small subunit 1 (Homo sapiens) (Q01650 whole entry): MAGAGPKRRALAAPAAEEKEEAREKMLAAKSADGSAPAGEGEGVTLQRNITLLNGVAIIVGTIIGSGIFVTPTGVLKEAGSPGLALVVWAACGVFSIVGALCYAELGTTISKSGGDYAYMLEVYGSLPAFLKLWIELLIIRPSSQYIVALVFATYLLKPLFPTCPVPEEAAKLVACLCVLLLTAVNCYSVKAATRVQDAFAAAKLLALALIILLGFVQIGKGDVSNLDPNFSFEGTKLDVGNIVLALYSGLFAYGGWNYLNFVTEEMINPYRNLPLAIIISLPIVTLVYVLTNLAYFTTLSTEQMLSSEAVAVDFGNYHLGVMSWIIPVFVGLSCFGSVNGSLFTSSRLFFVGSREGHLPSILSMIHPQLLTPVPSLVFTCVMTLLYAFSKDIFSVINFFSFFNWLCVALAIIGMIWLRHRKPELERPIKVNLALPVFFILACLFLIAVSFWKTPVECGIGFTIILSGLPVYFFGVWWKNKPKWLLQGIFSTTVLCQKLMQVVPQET

CC(C)CCN1CCN([C@@H](CNCc2ccccc2)CC2CCCCC2)C[C@@H]1CC(C)C
Activity (CHO-K1 [1]): 3%
Activity (CHO-K1 [2]): Non-Toxic
pIC50 (L3.6pl [3]): 5.23
Activity (L3.6pl [4]): 2532 pmol/mg
Activity (L3.6pl [5]): 18396 pmol/mg
Activity (L3.6pl [6]): 160462 pmol/mg
inhibition [7]: Dose-dependent effect
inhibition [8]: Dose-dependent effect
Ratio IC50 [9]: 2
Activity [10]: Active
Activity (L3.6pl [11]): Active
